# An excerpt weighted towards active compounds, which were near 1.8% of everything screened.
# MC4R antag cAMP: MC4R antagonists of cAMP signaling, primary screen, cell-based, TR-FRET, antagonist arm of biased-ligand search. MC4R-expressing cells, MTII-stimulated cAMP, LANCE TR-FRET. inhibition, % at 6.5 µM. actives 0.48% (n = 360,000). AID 540295, 2011;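 active means inhibition above its plate's cutoff, the mean of tested wells on that plate plus 3 SD, cut at about 29% in these data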;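 further: 0% = Melanotan II alone and 100% = Melanotan II plus saturating MCL0020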
#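 System: U2OS cells stably expressing human melanocortin 4 receptor (MC4R). Reagent: Melanotan II challenge after compound preincubation. Doses: 6.5 µM. Times: 30-min compound, 1-h challenge, 1-h detection, room temperature. Measured by: TR-FRET with Eu-cAMP and labeled anti-cAMP, 671 nm. Replicates: singlicate.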
# NTR1 ag: agonists of human NTR1, primary screen, imaging, U2OS cells, beta-arrestin-GFP, high content | Neurotensin receptor type 1 (Homo sapiens), P30989 | NTR1-U2OS beta-arrestin-GFP spot imaging, agonist mode | activation, % at 20 µM | actives 0.17% (n = 330,000) | AID 493036, 2011;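 active means activation at or above 40% of the spot to cytoplasm intensity ratio, with at least 20 cells analyzed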;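 further: 0% = DMSO without peptide and 100% = 100 nM NTR1 peptide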
# AI-2 QS mod: Vibrio harveyi AI-2 quorum sensing modulators, primary screen, JMH597 strain, luminescence/OD600 ratio. AID 2094, 2009. actives 0.4% (n = 300,000). activity change, % at 7.5 µM. Vibrio harveyi JMH597 AI-2 luminescence/OD600 ratio, 9 h; hits give low values; strain lacks LuxN and CqsS sensors; 0 = neutral-control median; in the data active means activity change below about -75%, passing the limit was not always enough;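 further: luminescence divided by OD600 gain over 9 h not by final OD600 alone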
# MC4R ag barr: MC4R agonists recruiting beta-arrestin, primary screen, cell-based, luminescence, agonist arm of biased-ligand search; Melanocortin receptor 4 (Homo sapiens), P32245; activation, % at 8.9 µM; actives 0.98% (n = 360,000); U2OS MC4R beta-arrestin complementation; percent of melanotan II response, DMSO zero; AID 540308, 2011;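 active means activation above a per-plate cutoff, the mean activation of sample wells on that plate plus 3 SD, cut at about 8% in these data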
# MC4R barr ag: MC4R beta-arrestin agonists, retest, confirmation, cell-based, luminescence, U2OS. shares compounds with MC4R ag barr. U2OS MC4R beta-arrestin recruitment; scaled DMSO 0%, Melanotan II 100%. activation, % at 8.9 µM. actives 31% (n = 2,400);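 active means mean activation across replicates above the hit cutoff set in the earlier primary screen, cut at about 8% in these data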
# MOR-DOR barr ag: agonists of MOR-DOR heterodimerization, counter-screen for MC4R biased agonist project, cell-based, luminescence. activation, % at 9.2 µM. shares compounds with MC4R ag barr. actives 5.8% (n = 2,400). AID 602194, 2012. U2OS PathHunter beta-arrestin, beta-gal luminescence; percent of deltorphin B response, DMSO zero;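 active means mean activation across replicates exceeds the hit threshold derived in the earlier primary screen, cut at about 18% in these data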;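 further: 100% = deltorphin B at 0.9 µM final and 0% = DMSO alone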
# Target sequence (P35372 whole entry, looked up): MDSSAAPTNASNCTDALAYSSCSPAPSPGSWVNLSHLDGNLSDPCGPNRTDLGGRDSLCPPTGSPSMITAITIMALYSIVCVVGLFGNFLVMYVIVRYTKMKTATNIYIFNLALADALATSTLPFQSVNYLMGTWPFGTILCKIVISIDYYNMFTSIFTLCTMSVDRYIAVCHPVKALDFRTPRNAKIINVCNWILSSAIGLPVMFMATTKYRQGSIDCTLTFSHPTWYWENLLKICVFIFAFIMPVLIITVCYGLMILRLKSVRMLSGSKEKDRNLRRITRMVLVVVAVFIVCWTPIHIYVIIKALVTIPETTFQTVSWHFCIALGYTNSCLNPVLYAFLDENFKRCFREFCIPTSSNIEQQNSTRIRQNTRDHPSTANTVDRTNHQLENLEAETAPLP
# Target sequence (P41143 whole entry, looked up): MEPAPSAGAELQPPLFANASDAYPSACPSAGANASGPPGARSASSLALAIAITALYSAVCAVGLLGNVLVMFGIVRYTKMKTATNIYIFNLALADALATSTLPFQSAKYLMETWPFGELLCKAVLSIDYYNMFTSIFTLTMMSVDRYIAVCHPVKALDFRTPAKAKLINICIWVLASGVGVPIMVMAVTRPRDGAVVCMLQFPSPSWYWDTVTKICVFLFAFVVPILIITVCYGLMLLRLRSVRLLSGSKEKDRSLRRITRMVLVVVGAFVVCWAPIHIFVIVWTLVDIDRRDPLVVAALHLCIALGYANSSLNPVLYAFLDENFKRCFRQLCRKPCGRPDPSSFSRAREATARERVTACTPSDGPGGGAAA
# * = called active by the depositor; / = no result shown.
SMILES,MC4R antag cAMP,NTR1 ag,AI-2 QS mod,MC4R ag barr,MC4R barr ag,MOR-DOR barr ag
COc1ccc(-c2csc3ncnc(NCCO)c23)cc1,-1,-1,-5,1,/,/
N#C/C(=C\c1cn(CCOc2ccccc2)c2ccccc12)C(=O)NCc1ccco1,20,10,6,21*,35*,9
COc1ccc(C(C)=O)cc1COC(=O)c1ccc2c(c1)OCCO2,0,1,/,9.8*,4,2
O=C(CNCC1CCCCC1)Nc1ccc(OC(F)(F)F)cc1,-3,6,10,15*,8,9
O=C(Oc1ccc(-c2cnc3ccccc3n2)cc1)c1ccco1,-8,0,5,18*,-3,3
O=c1cc(NS(=O)(=O)c2ccccc2)nc(SCc2c(Cl)cccc2Cl)[nH]1,2,-1,12,-2,/,/
Cc1ccc(C(=O)OCC(=O)Nc2cc(C(C)(C)C)no2)c(C)c1,18,5,/,9.9*,7,10
CC(=O)c1ccc(N2CCN(S(=O)(=O)c3cc4c(cc3C)NC(=O)CO4)CC2)cc1,7,0,15,16*,1,2
CCn1c(SCC(=O)Nc2ccc(C(C)=O)cc2)nc2nc3c(cc2c1=O)CCCC3,11,6,7,19*,18*,2
O=C(Cn1nnc(-c2ccc(F)cc2)n1)NC(=O)NC1CCCCC1,5,/,/,9.7*,2,5
[O-]/[N+](=N\Nc1ccc(Cl)cc1)c1ccccc1,1,/,/,-3,/,/
CCCn1c(SCC(=O)Nc2cccnc2Cl)n[nH]c1=O,1,0,/,-2,/,/
O=C(COC(=O)c1cc(-c2ccccc2)nc2ccccc12)Nc1ccc2c(c1)OCO2,-4,3,7,16*,5,6
CC1(C)CC[C@]2(CO)CC[C@]3(C)C(=CCC4[C@@]5(C)CC[C@H](O)[C@@](C)(CO)C5CC[C@]43C)[C@@H]2C1 (stereo not given in full),5,8,/,11*,15*,3
O=C(O)c1nn(CC(=O)N2CCN(c3ncc(C(F)(F)F)cc3Cl)CC2)c(=O)c2ccccc12,-3,7,30,2,/,/
COc1ccc(-c2nc(-c3ccc(Br)o3)no2)cc1,3,-1,11,13*,-2,3
O=C(COC(=O)/C=C/c1cccs1)Nc1nc(-c2cccc(Br)c2)cs1,3,2,7,1,/,/
Clc1ccc(CSc2cnnc3ccccc23)cc1Cl,-9,/,/,13*,3,3
O=C(CCN1C(=O)/C(=C/c2ccccc2)SC1=S)N[C@@H](CO)Cc1ccccc1,6,12,-3,19*,-2,4
CC(=O)Nc1ccc2c(c1)CCc1ccccc1-2,-1,1,18,0,/,/
COc1ccc(/C=C2/N=C(SCC(=O)Nc3cc(C)on3)N(c3ccccc3)C2=O)cc1,-7,/,/,11*,5,5
COc1ccc(S(=O)(=O)N2CCN(Cc3cc(=O)n4ccccc4n3)CC2)cc1,22,4,/,2,/,/
O=C(Nc1ccc(NC(=O)c2sc3ccccc3c2Cl)cc1Cl)c1ccco1,0,2,14,36*,8.8*,3
O=C(Cc1ccc(Cl)cc1)Nc1ccc(-c2nnc(-c3ccco3)o2)cc1,-2,1,13,12*,13*,10
CC(C)c1ccc(NC(=O)CSc2n[nH]c(=O)n2C2CC2)cc1,-4,-1,5,-2,/,/
Cc1ccc(C(=O)CSc2nnc(-c3ccc4[nH]c(C)c(C)c4c3)o2)cc1C,5,2,10,-1,/,/

# Source: PubChem
